Data reported in ChEMBL document CHEMBL3860044, “The Rational Design, Synthesis, and Antimicrobial Properties of Thiophene Derivatives That Inhibit Bacterial Histidine Kinases” (J Med Chem, 2016).

Tests used:
Assay type in all cases: functional
Staphylococcus aureus [1] = assay: Antibacterial activity against Staphylococcus aureus ATCC 29213 by broth microdilution method
Outline: (§1)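 Clinical resistant isolates and quality control strains (S. aureus ATCC 29213, E. coli ATCC 25922) are tested by EUCAST broth microdilution with a 10⁶ bacteria/mL inoculum, in triplicate, with or without a fixed adjuvant concentration. For MBC, the MIC dilution and at least two more concentrated dilutions are plated and CFU/mL counted.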

Staphylococcus aureus [2] = assay: Antibacterial activity against penicillin G-resistant/penicillinase producing Staphylococcus aureus isolate C1P15 by broth microdilution method
Outline: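 Broth microdilution per EUCAST on the clinical S. aureus isolate C1P15 (penicillinase producer, penicillin G resistant). Inoculum 10⁶ bacteria per mL. Run in triplicate. S. aureus ATCC 29213 served as the quality-control strain.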

Staphylococcus aureus [3] = assay: Bactericidal activity against Staphylococcus aureus ATCC 29213 by broth microdilution method; outline: as §1
Staphylococcus aureus [4] = assay: Bactericidal activity against penicillin G-resistant/penicillinase producing Staphylococcus aureus isolate C1P15 by broth microdilution method
Outline: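 MBC on clinical S. aureus isolate C1P15 (penicillinase, penicillin G resistant), following EUCAST broth microdilution at 10⁶ bacteria per mL, in triplicate. The MIC dilution and at least two more concentrated dilutions were plated and enumerated as CFU/mL. S. aureus ATCC 29213 served as quality control.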

Cc1onc(-c2ccccc2Cl)c1C(=O)N[C@@H]1C(=O)N2[C@@H]1SC(C)(C)[C@@H]2C(=O)O [CLOXACILLIN]
1 µg/mL: MIC (Staphylococcus aureus [1]) | MIC (Staphylococcus aureus [2]) | MBC (Staphylococcus aureus [3]) | MBC (Staphylococcus aureus [4])
